Screening results from PubChem.
T cruzi inh: T. cruzi replication inhibition; T. cruzi beta-gal in NIH3T3, luminescence, 90 h; hit rate 1.4% among 300,000; inhibition, % (test concentration not listed);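 active = mean inhibition across valid replicates above about 55%, limit read from the data; inconclusive = mean below that limit but half or more replicates reach it; inactive = mean below it, under half of replicates reach it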;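 note: signal also drops with host cell toxicity which is not excluded here; 0% = plate median of DMSO wells and 100% = zero luminescence signal; higher percent means less beta-gal luminescence so fewer parasites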
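System: mouse NIH/3T3 fibroblasts infected with β-gal-expressing T. cruzi Tulahuen C4 / Input: NIH/3T3 cells, 5,000 per well / Buffer or medium: Low-serum DMEM with 2% FBS / Probe or stimulus: 5000 reporter trypomastigotes per well / Schedule: ≥90 h infection period, 3 h prior cell attachment / Measured by: GalScreen luminescence, 60 min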
Calb FLC: affects C. albicans growth with fluconazole; C. albicans CaCi-2 + fluconazole, Alamar Blue growth, 48 h; growth inhibition, % (test concentration not listed); hit rate 0.57% among 300,000;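 active = growth inhibition above about 58% in most replicates, limit read from the data, passing the limit was not always enough; inconclusive = exactly half the replicates above a set limit; inactive = most replicates below a set limit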;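 note: all wells also contain fluconazole at 8 µg/ml as a sub-toxic cotreatment; 0% = median of DMSO wells and 100% = median of geldanamycin control wells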
Mdm2-MdmX inh: disrupts the human Mdm2-MdmX interaction; SaOS-2 split-luciferase Mdm2/MdmX complementation, luminescence; inhibition, % at 8 µM; O15151+Q00987; hit rate 3% among 330,000;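 active = inhibition of at least 50% at 8 µM in the primary screen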
Target sequence (O15151 whole entry, looked up): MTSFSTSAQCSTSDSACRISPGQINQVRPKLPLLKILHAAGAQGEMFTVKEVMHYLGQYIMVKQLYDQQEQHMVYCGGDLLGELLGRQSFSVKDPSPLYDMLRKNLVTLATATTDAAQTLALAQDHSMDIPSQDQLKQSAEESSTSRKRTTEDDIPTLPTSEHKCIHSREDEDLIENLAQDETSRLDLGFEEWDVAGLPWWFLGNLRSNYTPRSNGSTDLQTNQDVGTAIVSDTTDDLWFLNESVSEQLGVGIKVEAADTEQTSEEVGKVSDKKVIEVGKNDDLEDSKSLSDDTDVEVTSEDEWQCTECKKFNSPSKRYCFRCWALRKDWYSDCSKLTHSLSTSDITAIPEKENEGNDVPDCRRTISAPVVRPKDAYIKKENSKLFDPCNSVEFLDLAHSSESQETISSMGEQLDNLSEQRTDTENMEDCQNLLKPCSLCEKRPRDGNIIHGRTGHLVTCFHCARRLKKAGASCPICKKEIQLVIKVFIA
Target sequence (Q00987 whole entry, looked up): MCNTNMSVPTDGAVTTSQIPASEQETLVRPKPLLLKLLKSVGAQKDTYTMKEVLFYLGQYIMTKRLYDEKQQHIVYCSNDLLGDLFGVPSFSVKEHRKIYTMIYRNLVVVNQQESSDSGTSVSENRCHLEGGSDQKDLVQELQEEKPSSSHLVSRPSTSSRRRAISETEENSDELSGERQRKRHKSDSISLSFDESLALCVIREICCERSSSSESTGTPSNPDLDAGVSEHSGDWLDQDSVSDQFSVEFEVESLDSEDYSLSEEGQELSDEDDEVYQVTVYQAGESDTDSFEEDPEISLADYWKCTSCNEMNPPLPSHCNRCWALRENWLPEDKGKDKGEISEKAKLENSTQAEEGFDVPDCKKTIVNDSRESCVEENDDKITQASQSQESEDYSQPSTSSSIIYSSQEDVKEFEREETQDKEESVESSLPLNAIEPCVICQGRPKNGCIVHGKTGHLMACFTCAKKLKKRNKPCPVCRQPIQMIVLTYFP
SKKanGAS inh: inhibitors of SKKanGAS S. pyogenes growth in kanamycin (SK-promoter or general growth effect); inhibition, % at 7.5 µM; BacTiter-Glo, 6 h; AID 1662; hit rate 1.3% among 300,000;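 active = mean replicate score, as percent of positive control median, at least 50; inconclusive = mean below 50 but one replicate at or above 50; inactive = mean and every replicate below 50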;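 note: strain carries kanamycin resistance gene driven by streptokinase promoter and grows in 40 µg/ml kanamycin; loss of luminescence reflects streptokinase promoter inhibition or plain growth inhibition; 0% = median of DMSO wells and 100% = positive control at its reference dose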
Beta apoptosis: blocks beta cell apoptosis; INS-1E cytokine-induced death, ATP luminescence, 48 h; percent of positive-control rescue, neutral wells zero; AID 435005; protection from apoptosis, % (no concentration beside the values); hit rate 0.8% among 300,000;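 active = Every replicate reaches about 75%, or at least half do and their mean reaches it too, limit read from the data; inconclusive = At least half of replicates reach the limit but their mean does not; inactive = Under half of replicates reach the limit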;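 note: 0% = cytokine-treated negative control wells and 100% = positive control rescue; higher means more ATP so stronger rescue from cytokine killing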
CSC inhib: cancer stem cell inhibition | cancer stem cell-like cells viability, luminescence | inhibition, % at 7.5 µM | hit rate 1.1% among 300,000; in the data active = inhibition above about 75%; inconclusive = no clear call, values can overlap the other calls; tested in HMLE shEcad cells
Mdm2 MdmX conf: confirmation of human Mdm2/MdmX interaction inhibitors | shares compounds with Mdm2-MdmX inh | Mdm2-MdmX binding, luminescent assay | inhibition, % at 8 µM | hit rate 55% among 10,000 | AID 489028; in the data active = inhibition above about 40%
FLuc counter: counter-screen for Mdm2/MdmX inhibitors: full-length luciferase | hit rate 77% among 6,200 | shares compounds with Mdm2-MdmX inh | SaOS-2 full-length luciferase counterscreen, luminescence | inhibition, % at 8 µM;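 active = mean inhibition at 8 µM reaching about 37%, which flags the compound as non-specific, limit read from the data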;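 note: p53-null SaOS-2 cells with luciferase driven by a doxycycline-inducible promoter; compound on cells about two nights before reading with doxycycline added after day one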
* marks the source's active call; other numbers are inactive results; ? = inconclusive; / = not tested or not shown. In the library only some 5.7% were active in any assay of this set; here they are far more common.

SMILES	T cruzi inh	Calb FLC	Mdm2-MdmX inh	SKKanGAS inh	Beta apoptosis	CSC inhib	Mdm2 MdmX conf	FLuc counter
CCc1cccc2c(C(=O)COC(=O)c3ccccc3)c[nH]c12	5	0	-134	0	-4	1	/	/
COc1ccc(CCN(C(=S)Nc2ccccc2)C2CC(=O)N(c3ccccc3)C2=O)cc1 (stereo not drawn)	-8	-8	26	26	0	3	/	/
COc1ccc(C2SCC(=O)N2Cc2ccccc2)cc1 (stereo not drawn)	4	-9	10	2	-6	1	/	/
C=CCC[C@H](Cc1ccc(F)cc1)C(=O)OC[C@@H](NC(=O)[C@@H](CC=C)CC(=O)N(CCO)Cc1ccccc1)C(C)(C)C	/	/	50*	/	4	51	15	/
Cc1[nH]c2ccccc2c1/C=C/c1nc2ccccc2c(=O)n1-c1cccc([N+](=O)[O-])c1	21	11	70*	16	3	/	17	/
O=C(N/N=C\c1ccc([N+](=O)[O-])s1)C1COc2ccccc2O1 (stereo not drawn)	16	-2	51*	17	-5	-6	55*	87*
COCCn1c(C)nnc1SCC(=O)NNC(=O)c1ccc(Br)cc1	1	-1	31	3	/	/	/	/
Cc1ccccc1Cn1cc(NC(=O)c2cc(-c3cccs3)on2)cn1	11	-20	58*	1	32	34	13	/
COC(=O)c1cc(S(=O)(=O)N2CCN(Cc3ccccc3)CC2)cn1C	0	-3	3	0	-6	/	/	/
C=C[C@H](Cc1ccccc1)N(Cc1ccccc1)S(=O)(=O)N(Cc1ccccc1)[C@H](C=C)Cc1ccccc1	/	/	90*	/	82*	21	63*	86*
CCCn1c(N)c(N(CCOC)C(=O)c2cc(C)cc(C)c2)c(=O)[nH]c1=O	-3	-6	20	2	/	-1	/	/
CC(C)n1cnc2c(Nc3ccc(F)c(Cl)c3)nc(NCCO)nc21	31	-12	25	2	-2	-5	/	/
CCCc1ccc(OCc2ccc(C(=O)N/N=C/c3cccnc3)o2)cc1	0	-1	-23	2	-2	-3	/	/
COC(=O)c1ccc(NC(=S)N2CCN(CCO)CC2)cc1	-13	7	19	-12	-3	10	/	/
O=C(N/N=C\c1cc(Br)ccc1O)c1ccc(S(=O)(=O)N2CCCCC2)cc1	59*	-17	70*	106*	100*	104*	75*	21
Cc1c(C(=O)Nc2ccc(S(=O)(=O)N(C)C3CCN(C)CC3)cc2)oc2c(Cl)cccc12	59*	-1	88*	-14	/	11	75*	64*
CCN(CC)S(=O)(=O)c1cccc(C(=O)NCC2(N3CCOCC3)CCCCC2)c1	/	/	18	/	/	/	/	/
COc1ccc(-c2cc(-c3ccccc3)nc(SCC(=O)Nc3nccs3)c2C#N)cc1	33	7	75*	13	6	-6	14	/
Cc1cccc(/C=N/NC(=O)Cc2ccc(Cl)cc2)c1O	3	-4	64*	107*	/	16	42*	30
CN1CCC(Oc2ccc(Sc3ccccc3)cc2)CC1	46	34	13	-1	-1	?	/	/
COc1ccc([C@H]2CC(=O)C=C(c3cc(Br)ccc3OC)C2)cc1	/	/	50*	/	4	/	44*	47*
CC(C)[C@H](NC(=O)c1ccccc1F)C(=O)NC1CCCCCCC1	/	/	-12	/	-1	6	/	/
Cc1cccnc1NC(=O)CNC(=O)c1ccccc1	/	/	-43	/	-3	/	/	/
Cc1ccc(-c2nc(SCC(=O)Nc3cc(C)on3)c3c(=O)n(C)c(=O)n(C)c3n2)cc1	-47	6	77*	18	-2	29	18	/
CCOc1cc(NC(=O)c2ccccc2C)c(OCC)cc1NC(=O)C1=Cc2ccccc2OC1	4	-10	62*	1	1	/	16	/
SMILES	T cruzi inh	Calb FLC	Mdm2-MdmX inh	SKKanGAS inh	Beta apoptosis	CSC inhib	Mdm2 MdmX conf	FLuc counter
COc1cc(Br)cc(/C=N/NC(=O)Cc2ccc(C(F)(F)F)cc2[N+](=O)[O-])c1O	29	11	52*	98*	100*	40	70*	33
Cc1ccc(NC(=O)CN(C)C(=O)Cc2ccc(Cl)c(Cl)c2)cc1	6	-4	1	2	0	7	/	/
C=CC[C@@H](CC(=O)N(CCO)Cc1ccccc1)C(=O)NC[C@H](OC(=O)[C@@H](CC=C)Cc1ccc(F)cc1)c1ccccc1	/	/	85*	/	4	30	71*	49*
CCOc1c(OC(C)=O)ccc(/C=C/c2ccc3cccc(OC)c3n2)c1[N+](=O)[O-]	-7	1	-51	3	-10	43	/	/
CCOC(=O)CN(C(=O)CSc1nnnn1C)c1ccccc1	/	/	22	/	-6	-16	/	/
Cc1ccccc1COC(=O)c1cc([N+](=O)[O-])ccc1N1CCOCC1	26	12	33	2	-2	-4	/	/
CC(=O)Nc1ccc(NC(=O)C(C)OC(=O)C23CC4CC(CC(Cl)(C4)C2)C3)cc1 (stereo not drawn)	/	/	5	/	-3	-3	/	/
COc1ccc(-c2c(-c3ccc(O)cc3O)n[nH]c2C(F)(F)F)cc1	-3	14	40	-17	-3	31	/	/
CC(C)Cn1c(=O)c(C(=O)NCc2ccc3c(c2)OCO3)c(O)c2ccccc21	-4	16	3	-3	2	48	/	/
Cc1cccc(C(=O)O/N=C(\N)Cc2ccc([N+](=O)[O-])cc2)c1	16	-5	89*	3	-4	-15	56*	54*
CCc1ccc2nc(N(CCN(C)C)C(=O)/C=C/c3cccs3)sc2c1	12	4	51*	3	8	66	21	/
COC(=O)Nc1nnc(-c2ccncc2)s1	0	13	25	-6	3	-3	/	/
Cc1cc(Cl)n2ncc(-c3ccccc3)c2n1	-19	28	63*	-2	-8	-2	8	/
Cc1ccccc1C(=O)NCC(=O)OC(C)C(=O)NC(C)CCc1ccccc1 (stereo not drawn)	/	/	-3	/	2	/	/	/
COc1ccc(Nc2nc(-c3ccccc3)nc3ccccc23)cc1S(=O)(=O)N1CCOCC1	?	-6	79*	34	22	54	77*	63*
Oc1ccccc1-c1nc(NCc2cccnc2)c2ccccc2n1	18	17	70*	17	-11	63	49*	78*
COc1ccc(NS(=O)(=O)c2cc(NC(=O)c3ccc(Cl)cc3)ccc2N2CCOCC2)cc1	/	/	82*	/	31	71	67*	27
COc1ccc(C(=O)Cn2c(C(=O)/C=C/c3ccccc3)nc3ccccc32)cc1	1	9	72*	-6	21	49	46*	61*
